# Reference: article PMC4203403 (Journal of Medicinal Chemistry, 2014)
# Like-named read-outs stand apart in the source and are kept apart here.
# Key:
# CB1 receptor [1] = molecular target: T1, CB1 receptor (Homo sapiens, UniProt P21554); experiment: ERK1/2 phosphorylation immunoblotting in HEK293 cells expressing CB1; format: cell-based; conditions: for pertussis toxin (PTX) sensitivity of induced ERK1/2 phosphorylation: PTX pretreatment; for pertussis toxin (PTX) sensitivity of induced ERK1/2 phosphorylation / effect of β-arrestin 1 knockdown on induced ERK1/2 phosphorylation: result in words; for effect of β-arrestin 1 knockdown on induced ERK1/2 phosphorylation: siRNA targeting β-arrestin 1; for modulator concentration at which ERK1/2 phosphorylation reached a plateau: in the presence of 0.2 μM CP55,940, 5 min
# CB1 receptor [2] = molecular target: T1, CB1 receptor; conditions: [3H]CP55,940 as orthosteric ligand; given for comparison; cited from earlier work
# CB1 receptor [3] = molecular target: T1, CB1 receptor; experiment: Radioligand binding assay with [3H]CP55,940; conditions: for α: binding cooperativity factor: [3H]CP55,940 as orthosteric ligand, ND = no detectable modulation of [3H]CP55,940 binding using up to 32 μM
# Outline: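 CB1 was transiently expressed in HEK293 cells by calcium phosphate transfection, and membranes were harvested 24 h later. […] Nonspecific binding was measured with 1 μM CP55,940. Read-out was GF/C filtration and scintillation counting. Run in duplicate, ≥3 experiments; KB and α fitted by nonlinear regression.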
# CB1 receptor [4] = molecular target: T1, CB1 receptor; experiment: CP55,940-induced [35S]GTPγS binding assay, HEK293 cell membranes expressing CB1; format: biochemical; conditions: result in words
# T1 sequence (P21554 whole entry): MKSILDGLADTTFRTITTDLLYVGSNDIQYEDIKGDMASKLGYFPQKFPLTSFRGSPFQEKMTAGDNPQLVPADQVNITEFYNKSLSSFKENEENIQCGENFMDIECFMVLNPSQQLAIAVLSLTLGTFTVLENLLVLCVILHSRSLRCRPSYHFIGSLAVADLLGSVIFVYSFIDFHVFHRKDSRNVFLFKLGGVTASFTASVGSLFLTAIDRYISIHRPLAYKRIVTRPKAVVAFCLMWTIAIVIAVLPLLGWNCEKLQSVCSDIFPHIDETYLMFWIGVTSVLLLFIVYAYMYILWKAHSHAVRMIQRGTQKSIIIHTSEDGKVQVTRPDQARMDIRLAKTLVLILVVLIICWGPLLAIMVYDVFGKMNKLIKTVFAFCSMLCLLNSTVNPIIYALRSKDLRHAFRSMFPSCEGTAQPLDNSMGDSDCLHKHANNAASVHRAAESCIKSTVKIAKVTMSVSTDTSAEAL
smiles,measurement,setting,value
"CCCCCCC(C)(C)c1ccc([C@@H]2C[C@H](O)CC[C@H]2CCCO)c(O)c1 [CP55,940, 2-[(1R,2R,5R)-5-hydroxy-2-(3-hydroxypropyl)cyclohexyl]-5-(2-methyloctan-2-yl)phenol, reference compound]",pertussis toxin (PTX) sensitivity of induced ERK1/2 phosphorylation,CB1 receptor [1],substantially attenuated by pertussis toxin (PTX)
same,effect of β-arrestin 1 knockdown on induced ERK1/2 phosphorylation,CB1 receptor [1],not by β-arrestin knockdown
"CCc1c(C(=O)NCCc2ccc(N3CCCCC3)cc2)[nH]c2ccc(Cl)cc12 [Compound 1, 5-Chloro-3-ethyl-N-(4-(piperidin-1-yl)phenethyl)-1H-indole-2-carboxamide]",α: binding cooperativity factor,CB1 receptor [2],6.9
"CCCCCc1c(C(=O)NCCc2ccc(N3CCCCC3)cc2)[nH]c2ccc(Cl)cc12 [Compound 2, 5-chloro-3-pentyl-N-(4-(piperidin-1-yl)phenethyl)-1H-indole-2-carboxamide, reference compound]",modulator concentration at which ERK1/2 phosphorylation reached a plateau,CB1 receptor [1],10 µM
same,effect of β-arrestin 1 knockdown on induced ERK1/2 phosphorylation,CB1 receptor [1],substantial inhibition of ERK1/2 phosphorylation
same,α: binding cooperativity factor,CB1 receptor [2],17.6
"CCc1c(C(=O)NCCc2ccc(N(C)C)cc2)[nH]c2ccc(Cl)cc12 [Compound 4, 5-chloro-N-(4-(dimethylamino)phenethyl)-3-ethyl-1H-indole-2-carboxamide]",α: binding cooperativity factor,CB1 receptor [2],19.7
"CCCCCc1c(C(=O)NCCc2ccc(N(C)C)cc2)[nH]c2ccc(Cl)cc12 [Compound 5, 5-chloro-N-(4-(dimethylamino)phenethyl)-3-pentyl-1H-indole-2-carboxamide]",α: binding cooperativity factor,CB1 receptor [2],16.5
"CCCc1c(C(=O)NCCc2ccc(N3CCCCC3)cc2)[nH]c2ccc(Cl)cc12 [Compound 12a, 5-Chloro-N-(4-(piperidin-1-yl)phenethyl)-3-propyl-1H-indole-2-carboxamide]",α: binding cooperativity factor,CB1 receptor [3],26.7
"CCCc1c(C(=O)NCCc2ccc(N(C)C)cc2)[nH]c2ccc(Cl)cc12 [Compound 12d, 5-Chloro-N-(4-(dimethylamino)phenethyl)-3-propyl-1H-indole-2-carboxamide]",modulator concentration at which ERK1/2 phosphorylation reached a plateau,CB1 receptor [1],5 µM
same,effect of β-arrestin 1 knockdown on induced ERK1/2 phosphorylation,CB1 receptor [1],substantial inhibition of ERK1/2 phosphorylation
same,"effect on CP55,940-induced G-protein coupling activity (GTPγS binding)",CB1 receptor [4],concentration-dependent inhibition of agonist-induced GTPγS binding
same,α: binding cooperativity factor,CB1 receptor [3],24.5
"CCCCc1c(C(=O)NCCc2ccc(N(C)C)cc2)[nH]c2ccc(Cl)cc12 [Compound 12e, 3-Butyl-5-chloro-N-(4-(dimethylamino)phenethyl)-1H-indole-2-carboxamide]",α: binding cooperativity factor,CB1 receptor [3],12.8
"CCCCCCc1c(C(=O)NCCc2ccc(N(C)C)cc2)[nH]c2ccc(Cl)cc12 [Compound 12f, 5-Chloro-N-(4-(dimethylamino)phenethyl)-3-hexyl-1H-indole-2-carboxamide]",pertussis toxin (PTX) sensitivity of induced ERK1/2 phosphorylation,CB1 receptor [1],PTX insensitive
same,modulator concentration at which ERK1/2 phosphorylation reached a plateau,CB1 receptor [1],5 µM
same,effect of β-arrestin 1 knockdown on induced ERK1/2 phosphorylation,CB1 receptor [1],substantial inhibition of ERK1/2 phosphorylation
same,"effect on CP55,940-induced G-protein coupling activity (GTPγS binding)",CB1 receptor [4],concentration-dependent inhibition of agonist-induced GTPγS binding
same,α: binding cooperativity factor,CB1 receptor [3],5.1
"CCc1c(C(=O)NCCc2ccc(N(C)C)cc2)[nH]c2cc(Cl)ccc12 [Compound 21a, N-(4-(Dimethylamino)phenethyl)-3-ethyl-6-chloro-1H-indole-2-carboxamide]",α: binding cooperativity factor,CB1 receptor [3],16.0
"CCc1c(C(=O)NCCc2ccc(N(C)C)cc2)[nH]c2cc(F)ccc12 [Compound 21b, N-(4-(Dimethylamino)phenethyl)-3-ethyl-6-fluoro-1H-indole-2-carboxamide]",α: binding cooperativity factor,CB1 receptor [3],22.9
"CCc1c(C(=O)NCCc2ccc(N(C)C)cc2)[nH]c2cc(OC)ccc12 [Compound 21c, N-(4-(Dimethylamino)phenethyl)-3-ethyl-6-methoxy-1H-indole-2-carboxamide]",α: binding cooperativity factor,CB1 receptor [3],6.2
"CCc1c(C(=O)NCCc2ccc(N(C)C)cc2)[nH]c2ccc(OC)cc12 [Compound 21d, N-(4-(Dimethylamino)phenethyl)-3-ethyl-5-methoxy-1H-indole-2-carboxamide]",α: binding cooperativity factor,CB1 receptor [3],11.9
"CCc1c(C(=O)NCCCc2ccc(N(C)C)cc2)[nH]c2ccc(Cl)cc12 [Compound 26, 5-Chloro-N-(3-(4-(dimethylamino)phenyl)propyl)-3-ethyl-1H-indole-2-carboxamide]","allosteric modulation of orthosteric agonist CP55,940 binding",CB1 receptor [3]; result in words,loss of allosteric modulation
